Measurements from ChEMBL document CHEMBL2040545, “Anti-influenza activity of marchantins, macrocyclic bisbibenzyls contained in liverworts” (2011).
Active and inactive are the calls of the source. The rule behind the calls is not given here.

Key:
[1] = biological target: Polymerase acidic protein (Influenza A virus (A/Puerto Rico/8/1934(H1N1))) (UniProt P03433); test: Inhibition of PA endonuclease at 1 uM; type: functional
Procedure, shortened: (§1)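 Recombinant His-tagged influenza A PA N-terminal endonuclease domain from E. coli, purified on Ni2+-agarose and then Q anion exchange, used at about 0.1 µM (0.35 µg/100 µl). Buffer at pH 7.3, 1 µg M13mp18 single-stranded circular DNA as substrate, compound at 1 or 10 µM. Digestion read by agarose electrophoresis with ethidium bromide staining. No-enzyme control included.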

[2] = biological target: Polymerase acidic protein (Influenza A virus (A/Puerto Rico/8/1934(H1N1))) (UniProt P03433); test: Inhibition of PA endonuclease at 10 uM; type: functional; procedure, shortened: as §1
[3] = biological target: Polymerase acidic protein (Influenza A virus (A/Puerto Rico/8/1934(H1N1))) (UniProt P03433); test: Inhibition of Influenza Viral Focus Formation at 13 uM relative to control; type: functional, cell-based; conditions: Canis lupus familiaris, MDCK
Procedure, shortened: (§2)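 MDCK cells infected with B/Malaysia/2506/2004 at m.o.i. 0.001, adsorbed 30 min at 37 °C, washed. Compound (50, 12.5 or 3.1 µM, DMSO vehicle) added in growth medium, no pre-incubation. Supernatant sampled daily over 3 days at 37°C. Each sample titrated 10-fold on fresh MDCK, ethanol-fixed after 1 day. Foci stained with anti-NP serum and the PAP/DAB method, then counted as FFU/ml.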

[4] = (§3) Inhibition of Influenza Replication; type: functional, Canis lupus familiaris, MDCK
Procedure, shortened: (§4)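 MDCK monolayers (MEM, 10% FBS, 37 °C). Compounds at 6.25–50 µM, DMSO vehicle, premixed 30 min at 37°C with TCID50 of A/Hiroshima/52/2006 (H3N2), A/Solomon/3/2006 (H1N1) or B/Malaysia/2506/2004, then added to PBS-washed cells. Incubated 4 days at 34°C, 5% CO2. Cells fixed in 10% formaldehyde; surviving cells stained with naphthol blue black.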

[5] = biological target: Polymerase acidic protein (Influenza A virus (A/Puerto Rico/8/1934(H1N1))) (UniProt P03433); test: Inhibition of Influenza Viral Focus Formation at 50 uM relative to control; type: functional, cell-based; conditions: Canis lupus familiaris, MDCK; procedure, shortened: as §2
[6] = as §3; type: functional, Canis lupus familiaris, MDCK; procedure, shortened: as §4; remark: listed apart in the source
[7] = as §3; type: functional, Canis lupus familiaris, MDCK; procedure, shortened: as §4; remark: listed apart in the source

SMILES | inhibition [1] | inhibition [2] | inhibition [3] [%] | Inhibition [4] [µM] | inhibition [5] [%] | Inhibition [6] [µM] | Inhibition [7] [µM]
COC1=CC(=O)O[C@@H](/C=C/c2ccccc2)C1 | inactive | inactive | – | – | – | – | –
COc1c2ccoc2c(OCC=C(C)C)c2oc(=O)ccc12 | inactive | inactive | – | – | – | – | –
Oc1ccc2cc1Oc1ccc(cc1)CCc1cccc(c1)Oc1c(O)cccc1CC2 | inactive | inactive | – | – | – | – | –
CC1(C)OC1COc1c2occc2cc2ccc(=O)oc12 (stereo unspecified) | inactive | inactive | – | – | – | – | –
Oc1cc2cc(c1O)Oc1ccc(cc1)CCc1cccc(O)c1Oc1cccc(c1)CC2 [MARCHANTIN A] | inactive | Active | 2.33 | 50 | 10.2 | – | –
C=CCc1ccc(O)c(-c2ccc(O)c(CC=C)c2)c1 | inactive | inactive | – | – | – | – | –
COc1cc(/C=C/c2ccccc2)oc(=O)c1 | inactive | inactive | – | – | – | – | –
COc1cccc2c(-c3ccc(O)c4c(OC)cccc34)ccc(O)c12 | inactive | inactive | – | – | – | – | –
Oc1cccc(CCc2ccc(Oc3cc(CCc4cccc(O)c4)cc(O)c3O)cc2)c1 [PERROTETTIN F] | inactive | Active | – | 50 | – | – | –
COC1=CC(=O)O[C@@H](CCc2ccccc2)C1 | inactive | inactive | – | – | – | – | –
CC(C)=CCOc1c2occc2cc2ccc(=O)oc12 | inactive | inactive | – | – | – | – | –
C/C=C(\C)C(=O)CC1C2=CC(=O)[C@](C)(OC(C)=O)C(=O)C2=COC12OC(C)CCC2O (stereo partly specified) | inactive | inactive | – | – | – | – | –
CC(C)=CCOc1c2ccoc2cc2oc(=O)ccc12 | inactive | inactive | – | – | – | – | –
COc1c2ccoc2cc2oc(=O)ccc12 | inactive | inactive | – | – | – | – | –
COc1cc(O)cc(C(=O)c2cc(C)cc(OC)c2OC)c1CO | inactive | inactive | – | – | – | – | –
COc1cc(C)cc(C(=O)c2cc(O)cc(OC)c2CO)c1O | inactive | inactive | – | – | – | – | –
COc1cccc2c1Oc1cccc(c1)CCc1cc(OC)c(OC)c(c1)Oc1ccc(cc1)CC2 | inactive | inactive | -2.75 | – | 5.78 | – | –

SMILES | inhibition [1] | inhibition [2] | inhibition [3] [%] | Inhibition [4] [µM] | inhibition [5] [%] | Inhibition [6] [µM] | Inhibition [7] [µM]
C=CCc1ccc(O)c(-c2cc(CC=C)ccc2O)c1 | inactive | inactive | – | – | – | – | –
Oc1ccc2cc1Oc1ccc(cc1)CCc1cccc(O)c1Oc1cccc(c1)CC2 | inactive | inactive | – | – | – | – | –
COc1ccc2c(c1)CCc1ccc(cc1)Oc1cc(ccc1O)CCc1ccc-2c(O)c1 | inactive | inactive | -3.59 | – | 5.56 | – | –
COC(=O)c1[nH]c(C(=O)OC)c(-c2c[nH]c3ccc(O)cc23)c1-c1c[nH]c2ccc(O)cc12 | inactive | inactive | – | – | – | – | –
COC1Cc2cccc(c2)Oc2c(O)cccc2CCc2ccc(cc2)Oc2cc1cc(O)c2O (stereo unspecified) [MARCHANTIN E] | inactive | Active | 2.96 | 25 | 4.44 | 50 | 50
C[C@H]1OC(=O)C=C[C@@H]1O | inactive | inactive | – | – | – | – | –
Oc1cc2cc(c1O)Oc1ccc(cc1)CCc1ccc(O)c(O)c1Oc1cccc(c1)CC2 | inactive | Active | – | – | – | – | –
COc1c2ccoc2c(OC)c2oc(=O)ccc12 | inactive | inactive | – | – | – | – | –
Oc1ccc2c(c1)CCc1ccc(O)c(c1)Oc1ccc(cc1)CCc1cccc(c1)O2 | inactive | inactive | – | – | – | – | –
COC1=CC(=O)O[C@@H](/C=C/c2ccc3c(c2)OCO3)C1 | inactive | inactive | – | – | – | – | –
COc1ccc(/C=C/c2cc(OC)cc(=O)o2)cc1 | inactive | inactive | – | – | – | – | –
COc1cc2c(cc1O)-c1ccc(O)cc1CCc1cc(O)c(O)c(c1)Oc1ccc(cc1)CC2 | inactive | Active | -4.66 | – | 5.11 | – | –
CC(C)[C@@H](C)/C=C/[C@@H](C)[C@H]1CCC2=C3C=CC4=CCCC[C@]4(C)[C@H]3CC[C@@]21C | inactive | inactive | – | – | – | – | –
COc1ccc2ccc(=O)oc2c1CC=C(C)C | inactive | inactive | – | – | – | – | –
COc1c2occc2cc2ccc(=O)oc12 | inactive | inactive | – | – | – | – | –
COC(=O)c1[nH]c(C(=O)OC)c(-c2c[nH]c3ccc(O)cc23)c1-c1c[nH]c2ccccc12 | inactive | inactive | – | – | – | – | –
